Measurements from different studies.
Target: Vascular endothelial growth factor receptor 1 (FLT1, Homo sapiens, UniProt P17948)
Sequence (P17948 784-1338, limits assumed, as in one of the studies): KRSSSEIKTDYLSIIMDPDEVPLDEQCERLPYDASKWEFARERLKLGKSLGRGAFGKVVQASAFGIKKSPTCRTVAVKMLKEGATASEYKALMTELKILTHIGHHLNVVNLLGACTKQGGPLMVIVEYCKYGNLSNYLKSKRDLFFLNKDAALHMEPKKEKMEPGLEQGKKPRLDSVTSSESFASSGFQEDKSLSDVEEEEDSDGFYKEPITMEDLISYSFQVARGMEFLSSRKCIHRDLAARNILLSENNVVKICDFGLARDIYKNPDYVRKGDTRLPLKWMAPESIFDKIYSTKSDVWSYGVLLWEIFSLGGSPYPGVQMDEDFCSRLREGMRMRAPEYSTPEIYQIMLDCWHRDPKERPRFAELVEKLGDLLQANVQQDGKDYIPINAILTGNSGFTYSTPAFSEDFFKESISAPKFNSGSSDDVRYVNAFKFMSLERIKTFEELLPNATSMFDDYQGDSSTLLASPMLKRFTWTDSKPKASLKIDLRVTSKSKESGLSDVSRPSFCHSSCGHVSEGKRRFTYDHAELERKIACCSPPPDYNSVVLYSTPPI

SMILES | observed | action | method | concentration | quantity | value
CS(=O)(=O)N1CCCC(NC(=O)[C@H](CCC2CCCCC2)NC(=O)c2ccc(CNc3ncnc4c3nnn4-c3ccccc3)cc2)C1 (some centres unmarked) | cell-free assay | – | competition with immobilised ligand | 0.1 µM | remaining binding | 86%
COc1cc(Nc2cnc(C#N)c(O[C@H](C)CN(C)C)n2)ncc1-c1cnn(C)c1 | enzyme activity | inhibitor | radiometric | 10 µM | remaining activity | 31%
C[C@H](c1ccc(F)cc1)N(Cc1cccc(C(=O)O)c1)C(=O)c1cnc2ccccc2c1 | cell-free assay | – | competition with immobilised ligand | 1 µM | remaining binding | 100%
Cc1ccc(NC(=O)c2ccc(CN3CCN(C)CC3)cc2)cc1Nc1nc(-c2cccnc2)cs1 | cell-free assay | – | – | 0.5 µM | remaining signal | 96.4%
Cc1cnc(NC2CCOCC2)nc1-n1cnc(C(=O)NC(CN)c2cc(F)cc(Cl)c2)c1 (centres unmarked) | enzyme activity | inhibitor | radiometric | 1 µM | remaining activity | 92%
Cc1ccc(Nc2nccc(N(C)c3ccc4c(C)n(C)nc4c3)n2)cc1S(N)(=O)=O | enzyme activity | inhibitor | – | 10 µM | inhibition | 102%
COc1cc2ncnc(Nc3ccc(Oc4ccccc4)cc3C)c2cc1OC | enzyme activity | inhibitor | – | 1 µM | inhibition | -2%
Nc1nc(Nc2ccccc2)sc1C(=O)c1c(F)cccc1F | enzyme activity | inhibitor | – | 10 µM | remaining activity | 17%
CCN(CC)CCNC(=O)c1c(C)[nH]c(/C=C2\C(=O)Nc3ccc(F)cc32)c1C | enzyme activity | inhibitor | – | 10 µM | inhibition | 102%
COCCOc1nc(-c2ccc(Cl)nc2)nc2c1CN(C(=O)c1ncn3ccccc13)CC2 | cell-free assay | – | competition with immobilised ligand | 0.1 µM | remaining binding | 87%
CCOc1cc(-c2nncn2C)ccc1Nc1ncc2cc(C)nc(NCC(C)(C)C)c2n1 | enzyme activity | inhibitor | FRET | 1 µM | inhibition | < 15%
O=C(Nc1cnn(-c2csc(C(=O)NC3COC3)c2)c1)Nc1c(F)cccc1Cl | enzyme activity | inhibitor | – | 5 µM | remaining activity | 86.1%
N#CC1(c2ccccn2)CCN(Cc2cc(C(=O)N3CCCC3)c(=O)n3ccccc23)CC1 | cell-free assay | – | competition with immobilised ligand | 1 µM | remaining binding | 100%
CCCOc1ccc(OC)c(F)c1C(=O)c1ccc(C(=O)N[C@@H]2CNC[C@H]2NC(=O)c2ccc3[nH]ncc3c2)cc1 | enzyme activity | inhibitor | – | 10 µM | remaining activity | 35%
O=C(O)[C@@H]1[C@@H](Cn2nnc3ccccc3c2=O)CC[C@H]1C(=O)c1ccc(OCCC2CCOCC2)cc1 | cell-free assay | – | competition with immobilised ligand | 1 µM | remaining binding | 100%
CC(C)(C)c1nc2c(s1)c1nc(N)ncc1c1ccc(NS(=O)(=O)c3c(F)cccc3F)c(F)c12 | enzyme activity | inhibitor | radiometric | 1 µM | remaining activity | 111%
CNC(=O)c1cc(Oc2ccc(NC(=O)Nc3ccc(Cl)c(C(F)(F)F)c3)cc2)ccn1 | cell-free assay | – | – | 0.5 µM | remaining signal | 50.5%
Cc1ccc(C(=O)Nc2ccc(CN3CCN(C)CC3)c(C(F)(F)F)c2)cc1C#Cc1cnc2cccnn12 | cell-free assay | – | – | 23.5 nM | remaining signal | 33%
CC(C)(O)[C@H]1CC[C@H](Nc2ccc3ncc(-c4cccc(C(F)(F)F)c4)n3n2)CC1 | enzyme activity | inhibitor | – | 1 µM | remaining activity | 92.5%
C[C@@H](c1cccc(C#N)c1)n1cc(Cl)cc(C(N)=O)c1=N | cell-free assay | – | competition with immobilised ligand | 1 µM | remaining binding | 100%
N#CCCc1ccc2c(c1)-c1[nH]c3ccc([N+](=O)[O-])cc3c1CC(=O)N2 | cell-free assay | – | – | 0.5 µM | remaining signal | 99.7%
O=C(Nc1cnn(-c2csc(C(=O)NC3COC3)c2)c1)Nc1ccccc1Cl | enzyme activity | inhibitor | – | 5 µM | remaining activity | 101%
Cc1ccc(NC(=O)c2ccc(C)c(C(F)(F)F)c2)cc1C#Cc1nn(C2CCC(O)CC2)c2ncnc(N)c12 (centres unmarked) | cell-free assay | – | – | 10 µM | remaining signal | 3%
COc1cc(/C=C/C(=O)CC(=O)/C=C/c2ccc(O)c(OC)c2)ccc1O | enzyme activity | inhibitor | – | 1 µM | activity vs control | 67%
CNCc1ccc(-c2cc(-c3nc(-c4ccc(S(=O)(=O)C(C)C)cc4)cnc3N)on2)cc1 | enzyme activity | inhibitor | – | 0.4 µM | inhibition | 50%
CO[C@@H](C)c1c(Nc2ccc([C@@H](N(C)C(=O)C3CCS(=O)(=O)CC3)C(F)(F)F)cc2)cnc2cc(Cl)nn12 | cell-free assay | – | competition with immobilised ligand | 1 µM | remaining binding | 85%
COc1cc(Cl)c(C(=O)N[C@@H](CN[C@H]2CC[C@@H](N)CC2)Cc2ccc(C#N)cc2)cc1-c1ccc(CN[C@H](C)c2ccc(C)cc2)o1 | enzyme activity | inhibitor | – | 1 µM | remaining activity | 102%
Cc1nccc(COC(=O)N2C[C@@H]3[C@@H](CNC(=O)c4ccc5[nH]nnc5c4)[C@@H]3C2)n1 | cell-free assay | – | competition with immobilised ligand | 1 µM | remaining binding | 100%
COc1cc2nccc(Oc3ccc(NC(=O)c4c5n(n(-c6ccc(F)cc6)c4=O)CCCC5)cc3)c2cc1OC | enzyme activity | inhibitor | – | 0.1 µM | inhibition | 23%
